Tests used:
[1] = target: Phosphodiesterase 1 (Homo sapiens, UniProt P54750+Q01064+Q14123); test: Inhibition of Calmodulin Sensitive Phosphodiesterase 1 from pig coronary artery; type: tissue-based, Sus scrofa; details: target entry is the homologue from another species
Summary of the method: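 Media plus intima of porcine coronary artery homogenized in 20 mM Tris-HCl pH 7.5, 2 mM Mg(OAc)2, 1 mM DTT. The soluble fraction was resolved on DEAE-cellulose and peak I was pooled. Assay used 1 μM cGMP with calcium + calmodulin, 30 °C for 30 min, at 10-20% hydrolysis. Analogues were tested at 1-100 μM with 3% final Me2SO. I50 was taken as the concentration giving 50% inhibition of hydrolysis.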

[2] = target: cGMP-dependent 3',5'-cyclic phosphodiesterase (Homo sapiens, UniProt O00408); test: Inhibition of Phosphodiesterase 2 from pig coronary artery; type: tissue-based, Sus scrofa; details: target entry is the homologue from another species; read-out: I50
Summary of the method: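 Pooled peak II was the enzyme source, taken from DEAE-cellulose fractionation of soluble porcine coronary media plus intima homogenate (20 mM Tris-HCl pH 7.5, 2 mM Mg(OAc)2, 1 mM DTT). Hydrolysis of 1 μM cAMP ran at 30 °C for 30 min, with enzyme dilution set for 10-20% hydrolysis. Analogues were tested at 1-100 μM in 3% final Me2SO. I50 was the concentration giving 50% inhibition.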

Chain of cGMP-dependent 3',5'-cyclic phosphodiesterase (O00408 whole entry): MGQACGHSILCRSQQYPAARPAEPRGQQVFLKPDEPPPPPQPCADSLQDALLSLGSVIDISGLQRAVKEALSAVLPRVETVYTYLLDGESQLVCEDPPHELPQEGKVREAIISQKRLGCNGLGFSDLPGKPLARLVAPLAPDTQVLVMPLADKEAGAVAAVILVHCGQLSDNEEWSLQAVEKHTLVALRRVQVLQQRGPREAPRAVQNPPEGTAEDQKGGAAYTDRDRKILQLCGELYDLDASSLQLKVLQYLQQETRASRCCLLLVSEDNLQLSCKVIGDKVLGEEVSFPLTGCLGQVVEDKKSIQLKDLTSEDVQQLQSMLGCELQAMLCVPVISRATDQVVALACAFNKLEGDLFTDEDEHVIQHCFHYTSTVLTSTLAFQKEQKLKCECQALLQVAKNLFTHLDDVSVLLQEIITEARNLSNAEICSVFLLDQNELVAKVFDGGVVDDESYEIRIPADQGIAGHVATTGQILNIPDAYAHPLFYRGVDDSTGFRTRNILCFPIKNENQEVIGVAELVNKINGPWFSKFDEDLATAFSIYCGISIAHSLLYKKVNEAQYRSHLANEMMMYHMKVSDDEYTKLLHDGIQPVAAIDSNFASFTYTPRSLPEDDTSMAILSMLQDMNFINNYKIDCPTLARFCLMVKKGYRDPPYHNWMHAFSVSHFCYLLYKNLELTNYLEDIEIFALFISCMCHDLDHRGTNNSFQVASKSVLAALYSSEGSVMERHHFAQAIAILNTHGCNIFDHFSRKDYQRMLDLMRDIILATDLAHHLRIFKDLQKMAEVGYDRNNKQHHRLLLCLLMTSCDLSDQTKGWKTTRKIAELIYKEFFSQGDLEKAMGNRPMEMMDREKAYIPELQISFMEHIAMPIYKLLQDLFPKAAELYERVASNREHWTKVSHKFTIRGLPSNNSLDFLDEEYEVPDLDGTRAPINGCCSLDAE

SMILES | I50 [1] [µM] | IC50 [2] [µM]
CC(C)Cn1c(=O)n(C)c(=O)c2cc3ncn(Cc4ccccc4)c3cc21 | 4.9 | 27
CC(C)Cn1c(=O)n(C)c(=O)c2c3c(ccc21)ncn3Cc1ccccc1 | 19 | 14
CC(C)Cn1c(=O)n(C)c(=O)c2cc3c(cc21)ncn3Cc1ccccc1 | 1.2 | 14
CC(C)CCn1c(=O)c2cc3nc[nH]c3cc2n(CC(C)C)c1=O | > 25 | 20
CC(C)CCn1c(=O)c2nc[nH]c2n(CC(C)C)c1=O | 86 | 17
CC(C)CCn1c(=O)c2c3nc[nH]c3ccc2n(CC(C)C)c1=O | > 25 | 19
CC(C)Cn1c(=O)n(C)c(=O)c2c3ncn(Cc4ccccc4)c3ccc21 | 20 | 13
CC(C)Cn1c(=O)n(C)c(=O)c2c1ncn2Cc1ccccc1 | 4.4 | 108

Results, then the compound that gave them:

I50 [1] [µM] | IC50 [2] [µM] | SMILES
> 50 | 44 | CC(C)Cn1c(=O)n(C)c(=O)c2c3nc(C(C)(C)C)[nH]c3ccc21
1.8 | 58 | CC(C)Cn1c(=O)n(C)c(=O)c2[nH]c(C(C)(C)C)nc21
8.4 | 18 | CC(C)Cn1c(=O)n(C)c(=O)c2c3nc[nH]c3ccc21
36 | > 50 | COCc1nc2cc3c(=O)n(C)c(=O)n(CC(C)C)c3cc2[nH]1
5.2 | 212 | COCc1nc2c([nH]1)c(=O)n(C)c(=O)n2CC(C)C
40 | 89 | CC(C)Cn1c(=O)n(C)c(=O)c2cc3[nH]cnc3cc21
54 | 66 | COCc1nc2c(ccc3c2c(=O)n(C)c(=O)n3CC(C)C)[nH]1
15 | > 25 | Cc1nc2c(ccc3c2c(=O)n(C)c(=O)n3CC(C)C)[nH]1
1.9 | 68 | Cc1nc2c([nH]1)c(=O)n(C)c(=O)n2CC(C)C
6.3 | 15 | CC(C)Cn1c(=O)n(C)c(=O)c2nc[nH]c21 [ISOBUTYLMETHYLXANTHINE]
36 | > 50 | Cc1nc2cc3c(cc2[nH]1)c(=O)n(C)c(=O)n3CC(C)C
41 | > 50 | CC(C)Cn1c(=O)n(C)c(=O)c2cc3[nH]c(C(C)(C)C)nc3cc21
